{"data": "Results pooled from the literature", "cell line": "MDA-MB-231", "observed": "cell growth or viability", "note": "Compare with care: the assays were run in different laboratories."}
{"Compound": "Cc1cc(NS(=O)(=O)c2ccc(NC(=O)/C(C#N)=C/c3ccncc3)cc2)no1", "assay": "MTT", "conditions": "48 h", "IC50": "116 µM"}
{"Compound": "C[C@H]1[C@H](C)CC[C@]2(C)CC[C@]3(C)C(=CC(=O)[C@@H]4[C@@]5(C)CC[C@@H](O)[C@](C)(C(=O)NCc6cn(-c7cccc(Br)c7)nn6)[C@@H]5CC[C@]43C)[C@H]12", "assay": "MTT", "conditions": "24 h", "IC50": "61.5 µM"}
{"Compound": "Cc1cc(NS(=O)(=O)c2ccc(NC(=O)/C(C#N)=C/c3ccc(N4CCCCC4)cc3)cc2)no1", "assay": "MTT", "conditions": "48 h", "IC50": "20 µM"}
{"Compound": "CC(C)[C@@H]1NC(=O)/C(=C/c2cnc[nH]2)NC1=O", "assay": "SRB", "IC50": "> 15 µM"}
{"Compound": "CC(C)CNC(=S)N/N=C/c1cccc2cc3ccccc3nc12", "assay": "MTT", "conditions": "48 h", "IC50": "> 50 µM"}
{"Compound": "Cc1ccc(S(=O)(=O)n2cc(/C=N/NC(=O)c3ccccc3Br)c3ccccc32)cc1", "assay": "MTT", "conditions": "48 h", "IC50": "29.4 µM"}
{"Compound": "Nc1nc2cc(CC[C@H]3C[C@@H](n4ccc5c(N)ncnc54)[C@H](O)[C@@H]3O)ccc2cc1Br", "assay": "CCK-8", "conditions": "72 h", "IC50": "> 100 µM"}
{"Compound": "Cc1ccc(S(=O)(=O)n2cc(/C=N/NC(=O)Cc3ccc(F)cc3F)c3ccccc32)cc1", "assay": "MTT", "conditions": "48 h", "IC50": "26.4 µM"}
{"Compound": "C[C@H]1[C@H](C)CC[C@]2(C)CC[C@]3(C)C(=CC(=O)[C@@H]4[C@@]5(C)CC[C@@H](O)[C@](C)(C(=O)NCc6cn(-c7ccc(F)cc7)nn6)[C@@H]5CC[C@]43C)[C@H]12", "assay": "MTT", "conditions": "24 h", "IC50": "71.4 µM"}
{"Compound": "COc1cccc(NC(=O)Nc2ccc(Oc3nc4ccccc4n4cnnc34)cc2)c1", "assay": "MTT", "conditions": "24 h", "IC50": "21.7 µM"}
{"Compound": "O=C1Nc2ccccc2/C1=N/N=C/c1cccc([N+](=O)[O-])c1", "assay": "MTT", "conditions": "24 h", "IC50": "38.3 µg/mL"}
{"Compound": "Cc1sc2c(c1C)C(c1ccc(Cl)cc1)=N[C@@H](CC(=O)NCCCCNC(=O)COc1cccc3c1C(=O)N(C1CCC(=O)NC1=O)C3=O)c1nnc(C)n1-2 (stereo partly drawn)", "assay": "CCK-8", "conditions": "72 h", "IC50": "1.14 µM"}
{"Compound": "CC1CCC(C(C)C)C(OC2=C(Cl)C(=O)c3ccccc3C2=O)C1 (stereo not drawn)", "assay": "MTT", "conditions": "24 h", "IC50": "5 µg/mL"}
{"Compound": "COc1ccc(C(=O)N/N=C/c2cn(S(=O)(=O)c3ccc(C)cc3)c3ccccc23)cc1", "assay": "MTT", "conditions": "48 h", "IC50": "34.4 µM"}
{"Compound": "C[C@H]1[C@H](C)CC[C@]2(C(=O)O)CC[C@]3(C)C(=CC[C@@H]4[C@@]5(C)CC[C@H](O)C(C)(C)[C@@H]5CC[C@]43C)[C@H]12", "assay": "MTT", "conditions": "24 h", "IC50": "15 µM"}
{"Compound": "S=C(N/N=C/c1cccc2cc3ccccc3nc12)Nc1ccccc1", "assay": "MTT", "conditions": "48 h", "IC50": "> 50 µM"}
{"Compound": "Cc1ccc(S(=O)(=O)n2cc(/C=N/NC(=O)c3ccc(C)c(F)c3)c3ccccc32)cc1", "assay": "MTT", "conditions": "48 h", "IC50": "21.3 µM"}
{"Compound": "CO[C@H]1[C@H](O[C@H]([C@H]2O[C@@H](n3ccc(=O)[nH]c3=O)[C@H](O)[C@@H]2O)[C@H](NCCCNC(=O)[C@@H](NC(=O)[C@@H](NC(=O)N[C@H](C(=O)O)C(C)C)[C@@H]2CCN=C(N)N2)[C@@H](OC(=O)CCCCCCCCCCCCN(O)C(=N)N)C(C)C)C(=O)O)O[C@H](CN)[C@H]1O", "assay": "WST-1", "IC50": "0.98 µM"}
